# How the values were obtained:
# Escherichia coli [1] = test: Antimicrobial activity against beta lactamase CTX-M-10 producing Escherichia coli GB20 by broth microdilution method; type: functional
# Escherichia coli [2] = test: Antimicrobial activity against Escherichia coli GB20 harboring P167S mutation in beta lactamase CTX-M-10 by broth microdilution method; type: functional
# Escherichia coli [3] = test: Antimicrobial activity against Escherichia coli GB20 harboring D240G mutation in beta lactamase CTX-M-10 by broth microdilution method; type: functional
# Escherichia coli [4] = test: Antimicrobial activity against Escherichia coli GB20 harboring V27A, Q38R mutations in beta lactamase CTX-3 by broth microdilution method; type: functional
# Escherichia coli [5] = test: Antimicrobial activity against Escherichia coli GB20 harboring V27A, Q38R, P167S mutation in beta lactamase CTX-M-3 by broth microdilution method; type: functional
# Escherichia coli [6] = test: Antimicrobial activity against Escherichia coli GB20 harboring V27A, Q38R, A77V, P167S mutation in beta lactamase CTX-M-3 by broth microdilution method; type: functional
# Escherichia coli [7] = test: Antimicrobial activity against Escherichia coli GB20 harboring V27A, Q38R, A77V, N114D, A140S, D288N mutations in beta lactamase CTX-M-1 by broth microdilution method; type: functional
# Escherichia coli [8] = test: Antimicrobial activity against Escherichia coli GB20 harboring V27A, Q38R, A77V, N114D, A140S, P167S, D288N mutations in beta lactamase CTX-M-1 by broth microdilution method; type: functional
# Escherichia coli [9] = test: Antimicrobial activity against Escherichia coli GB20 harboring V27A, Q38R, A77V, N114D, A140S, P167T, D288N mutations in beta lactamase CTX-M-1 by broth microdilution method; type: functional
# Escherichia coli [10] = test: Antimicrobial activity against Escherichia coli MI1443 harboring V27A, Q38R, D240G mutations in beta lactamase CTX-M-15 by broth microdilution method; type: functional
# Escherichia coli [11] = test: Antimicrobial activity against Escherichia coli MI1443 harboring V27A, Q38R, A77V, N114D, A140S, D240G, D288N mutations in beta lactamase CTX-M-32 by broth microdilution method; type: functional
# Escherichia coli [12] = test: Antimicrobial activity against Escherichia coli MI1443 harboring A77V mutation in beta lactamase CTX-M-10 by E-test; type: functional
# How it was run: (§1)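 MICs by E-test. Host is E. coli MI1443 carrying an artificial blaCTX-M derivative made by PCR and cloned into pBGS18- (EcoRI/PstI). Transformants were selected on kanamycin 50 µg/ml and the mutation was confirmed by sequencing. Agents tested: cefotaxime, ceftazidime, cefepime, cefuroxime and amoxicillin-clavulanate.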
# Escherichia coli [13] = test: Antimicrobial activity against Escherichia coli MI1443 harboring A77V and P167S mutations in beta lactamase CTX-M-10 by E-test; type: functional
# How it was run: (§2)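 E-test MICs on E. coli MI1443 carrying artificial blaCTX-M derivatives. Each gene was cloned into pBGS18– at EcoRI/PstI, transformed into MI1443, selected with kanamycin 50 µg/ml, and sequenced to confirm the mutation. Agents: cefotaxime, ceftazidime, cefepime, cefuroxime, amoxicillin-clavulanate.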
# Escherichia coli [14] = test: Antimicrobial activity against Escherichia coli MI1443 harboring A77V and D240G mutations in beta lactamase CTX-M-10 by E-test; type: functional; how it was run: as §2
# Escherichia coli [15] = test: Antimicrobial activity against Escherichia coli MI1443 harboring N106S mutation in beta lactamase CTX-M-10 by E-test; type: functional; how it was run: as §2
# Escherichia coli [16] = test: Antimicrobial activity against Escherichia coli MI1443 harboring N106S and P167S mutations in beta lactamase CTX-M-10 by E-test; type: functional; how it was run: as §2
# Escherichia coli [17] = test: Antimicrobial activity against Escherichia coli MI1443 harboring N106S and D240G mutations in beta lactamase CTX-M-10 by E-test; type: functional; how it was run: as §2
# Escherichia coli [18] = test: Antimicrobial activity against Escherichia coli MI1443 harboring P167S and D240G mutations in beta lactamase CTX-M-10 by E-test; type: functional; how it was run: as §1
# Escherichia coli [19] = test: Antimicrobial activity against Escherichia coli MI1443 harboring V27A and Q38R mutations in beta lactamase CTX-M-10 by E-test; type: functional; how it was run: as §2
# Escherichia coli [20] = test: Antimicrobial activity against Escherichia coli MI1443 harboring V27A, Q38R, A77V mutations in beta lactamase CTX-M-3 by E-test; type: functional; how it was run: as §1
# Escherichia coli [21] = test: Antimicrobial activity against Escherichia coli MI1443 harboring V27A, Q38R, A77V and D240G mutations in beta lactamase CTX-M-3 by E-test; type: functional; how it was run: as §2
# Escherichia coli [22] = test: Antimicrobial activity against Escherichia coli MI1443 harboring V27A, Q38R, N106S mutations in beta lactamase CTX-M-3 by E-test; type: functional; how it was run: as §1
# Escherichia coli [23] = test: Antimicrobial activity against Escherichia coli MI1443 harboring V27A, Q38R, N106S and P167S mutations in beta lactamase CTX-M-3 by E-test; type: functional; how it was run: as §1
# Escherichia coli [24] = test: Antimicrobial activity against Escherichia coli MI1443 harboring V27A, Q38R, N106S and D240G mutations in beta lactamase CTX-M-3 by E-test; type: functional; how it was run: as §2
# Escherichia coli [25] = test: Antimicrobial activity against Escherichia coli MI1443 harboring V27A, Q38R, P167S and D240G mutations in beta lactamase CTX-M-3 by E-test; type: functional; how it was run: as §1
# Escherichia coli [26] = test: Antimicrobial activity against beta lactamase CTX-M-10 producing Escherichia coli MI1443 by broth microdilution
Structure (SMILES),MIC (Escherichia coli [1]),MIC (Escherichia coli [2]),MIC (Escherichia coli [3]),MIC (Escherichia coli [4]),MIC (Escherichia coli [5]),MIC (Escherichia coli [6]),MIC (Escherichia coli [7]),MIC (Escherichia coli [8]),MIC (Escherichia coli [9]),MIC (Escherichia coli [10]),MIC (Escherichia coli [11]),MIC (Escherichia coli [12]),MIC (Escherichia coli [13]),MIC (Escherichia coli [14]),MIC (Escherichia coli [15]),MIC (Escherichia coli [16]),MIC (Escherichia coli [17]),MIC (Escherichia coli [18]),MIC (Escherichia coli [19]),MIC (Escherichia coli [26]),also measured
CC(C)(O/N=C(\C(=O)N[C@@H]1C(=O)N2C(C(=O)[O-])=C(C[n+]3ccccc3)CS[C@H]12)c1csc(N)n1)C(=O)O [CEFTAZIDIME],1 µg/mL,32 µg/mL,16 µg/mL,1 µg/mL,32 µg/mL,32 µg/mL,4 µg/mL,256 µg/mL,256 µg/mL,2 µg/mL,2 µg/mL,8 µg/mL,64 µg/mL,8 µg/mL,0.5 µg/mL,16 µg/mL,2 µg/mL,4 µg/mL,1 µg/mL,1 µg/mL,MIC (Escherichia coli [20]): 1 µg/mL; MIC (Escherichia coli [21]): 2 µg/mL; MIC (Escherichia coli [22]): 0.5 µg/mL; MIC (Escherichia coli [23]): 32 µg/mL; MIC (Escherichia coli [24]): 2 µg/mL; MIC (Escherichia coli [25]): 8 µg/mL
CO/N=C(\C(=O)N[C@@H]1C(=O)N2C(C(=O)O)=C(COC(C)=O)CS[C@H]12)c1csc(N)n1 [CEFOTAXIME],256 µg/mL,1 µg/mL,≥ 256 µg/mL,256 µg/mL,1 µg/mL,4 µg/mL,≥ 256 µg/mL,16 µg/mL,16 µg/mL,128 µg/mL,256 µg/mL,≥ 256 µg/mL,4 µg/mL,≥ 256 µg/mL,2 µg/mL,2 µg/mL,64 µg/mL,4 µg/mL,256 µg/mL,256 µg/mL,MIC (Escherichia coli [20]): 128 µg/mL; MIC (Escherichia coli [21]): ≥ 256 µg/mL; MIC (Escherichia coli [22]): 3 µg/mL; MIC (Escherichia coli [23]): 3 µg/mL; MIC (Escherichia coli [24]): ≥ 256 µg/mL; MIC (Escherichia coli [25]): 1.5 µg/mL
CO/N=C(\C(=O)N[C@@H]1C(=O)N2C(C(=O)O)=C(COC(N)=O)CS[C@H]12)c1ccco1 [CEFUROXIME],≥ 256 µg/mL,32 µg/mL,,,128 µg/mL,64 µg/mL,,,,,,,64 µg/mL,,,,,,,≥ 256 µg/mL,
CO/N=C(\C(=O)N[C@@H]1C(=O)N2C(C(=O)[O-])=C(C[N+]3(C)CCCC3)CS[C@H]12)c1csc(N)n1 [CEFEPIME],32 µg/mL,1 µg/mL,4 µg/mL,32 µg/mL,0.5 µg/mL,0.25 µg/mL,128 µg/mL,4 µg/mL,4 µg/mL,1 µg/mL,4 µg/mL,128 µg/mL,1 µg/mL,32 µg/mL,1 µg/mL,1 µg/mL,4 µg/mL,< 0.25 µg/mL,32 µg/mL,32 µg/mL,MIC (Escherichia coli [20]): 1.5 µg/mL; MIC (Escherichia coli [21]): 4 µg/mL; MIC (Escherichia coli [22]): 1.5 µg/mL; MIC (Escherichia coli [23]): 1.5 µg/mL; MIC (Escherichia coli [24]): 8 µg/mL; MIC (Escherichia coli [25]): 0.5 µg/mL

# Source: ChEMBL document CHEMBL1255375, “Mutational events in cefotaximase extended-spectrum beta-lactamases of the CTX-M-1 cluster involved in ceftazidime resistance” (2008)
